Key:
[1] = molecular target: T1, Mineralocorticoid receptor (Homo sapiens, UniProt P08235); assay: Inhibitory activity (IC50) against human mineralocorticoid receptor expressed in CV-1 cells; assay type: cell-based
T1 sequence (P08235 whole entry): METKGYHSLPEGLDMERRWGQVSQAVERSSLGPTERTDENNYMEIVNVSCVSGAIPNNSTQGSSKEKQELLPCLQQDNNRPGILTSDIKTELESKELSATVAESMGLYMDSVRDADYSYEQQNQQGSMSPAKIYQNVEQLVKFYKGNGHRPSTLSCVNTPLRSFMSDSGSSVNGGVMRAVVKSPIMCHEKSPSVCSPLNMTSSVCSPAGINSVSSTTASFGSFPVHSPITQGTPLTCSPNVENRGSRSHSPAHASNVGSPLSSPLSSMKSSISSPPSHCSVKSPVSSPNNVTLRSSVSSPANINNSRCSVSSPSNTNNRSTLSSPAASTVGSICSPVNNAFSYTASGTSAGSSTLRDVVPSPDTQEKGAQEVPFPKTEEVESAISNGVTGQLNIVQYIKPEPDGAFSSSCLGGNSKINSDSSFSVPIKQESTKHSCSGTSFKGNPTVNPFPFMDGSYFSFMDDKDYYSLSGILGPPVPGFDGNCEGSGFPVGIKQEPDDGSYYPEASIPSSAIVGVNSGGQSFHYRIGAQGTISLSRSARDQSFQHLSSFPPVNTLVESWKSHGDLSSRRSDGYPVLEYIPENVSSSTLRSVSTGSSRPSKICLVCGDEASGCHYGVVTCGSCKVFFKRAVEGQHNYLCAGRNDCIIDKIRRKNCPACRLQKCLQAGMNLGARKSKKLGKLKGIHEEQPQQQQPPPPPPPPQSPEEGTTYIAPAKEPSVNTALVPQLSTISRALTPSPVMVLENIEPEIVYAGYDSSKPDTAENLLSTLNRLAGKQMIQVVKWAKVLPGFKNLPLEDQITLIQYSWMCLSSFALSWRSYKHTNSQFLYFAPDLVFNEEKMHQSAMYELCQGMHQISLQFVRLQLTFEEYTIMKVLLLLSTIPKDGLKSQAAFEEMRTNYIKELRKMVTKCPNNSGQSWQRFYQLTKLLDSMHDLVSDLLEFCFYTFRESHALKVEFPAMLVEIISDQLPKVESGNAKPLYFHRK
How it was run: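 Cotransfection assays in CV-1 cells with a luciferase reporter, read as normalized LUC expression. In antagonist mode, the reference agonists were DHT for hAR, dexamethasone for hGR and aldosterone for hMR. Antagonist efficacy was expressed as the percent of maximal inhibition of the agonist. Values are means of at least three separate experiments in triplicate, or of two experiments.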

Estrogen receptor = Estrogen receptor (Homo sapiens, UniProt Q92731+P03372); conditions: cv-1
Androgen receptor = molecular target: T2, Androgen receptor (Homo sapiens, UniProt P10275)
T2 sequence (P10275 whole entry): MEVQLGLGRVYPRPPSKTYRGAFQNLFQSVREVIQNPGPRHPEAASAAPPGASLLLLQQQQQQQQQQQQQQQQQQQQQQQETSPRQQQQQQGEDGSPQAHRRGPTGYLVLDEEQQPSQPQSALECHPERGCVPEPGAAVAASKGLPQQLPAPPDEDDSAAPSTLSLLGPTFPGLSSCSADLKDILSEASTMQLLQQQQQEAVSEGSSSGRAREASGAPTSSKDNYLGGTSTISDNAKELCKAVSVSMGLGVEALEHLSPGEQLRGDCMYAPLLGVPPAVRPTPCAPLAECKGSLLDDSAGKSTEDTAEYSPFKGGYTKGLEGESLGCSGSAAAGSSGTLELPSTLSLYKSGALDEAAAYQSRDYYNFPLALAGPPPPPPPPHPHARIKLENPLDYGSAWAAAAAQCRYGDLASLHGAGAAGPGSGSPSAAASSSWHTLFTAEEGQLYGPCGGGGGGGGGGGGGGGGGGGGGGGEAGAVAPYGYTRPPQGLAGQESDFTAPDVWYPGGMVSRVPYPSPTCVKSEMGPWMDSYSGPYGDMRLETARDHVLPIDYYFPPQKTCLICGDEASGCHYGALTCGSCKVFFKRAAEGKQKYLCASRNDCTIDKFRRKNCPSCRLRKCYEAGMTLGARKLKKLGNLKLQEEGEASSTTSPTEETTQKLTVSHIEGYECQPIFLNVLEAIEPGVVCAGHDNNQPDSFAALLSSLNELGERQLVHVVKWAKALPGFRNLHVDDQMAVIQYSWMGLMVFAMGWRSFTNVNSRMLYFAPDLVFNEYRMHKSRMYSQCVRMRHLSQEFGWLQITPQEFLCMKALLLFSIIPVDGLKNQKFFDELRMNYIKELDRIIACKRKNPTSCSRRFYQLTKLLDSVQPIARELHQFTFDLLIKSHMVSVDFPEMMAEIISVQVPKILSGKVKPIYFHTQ

Progesterone receptor = molecular target: T3, Progesterone receptor (Homo sapiens, UniProt P06401); assay: Effective concentration (EC50) against human progesterone receptor expressed in CV-1 cell; assay type: functional, cell-based
T3 sequence (P06401 whole entry): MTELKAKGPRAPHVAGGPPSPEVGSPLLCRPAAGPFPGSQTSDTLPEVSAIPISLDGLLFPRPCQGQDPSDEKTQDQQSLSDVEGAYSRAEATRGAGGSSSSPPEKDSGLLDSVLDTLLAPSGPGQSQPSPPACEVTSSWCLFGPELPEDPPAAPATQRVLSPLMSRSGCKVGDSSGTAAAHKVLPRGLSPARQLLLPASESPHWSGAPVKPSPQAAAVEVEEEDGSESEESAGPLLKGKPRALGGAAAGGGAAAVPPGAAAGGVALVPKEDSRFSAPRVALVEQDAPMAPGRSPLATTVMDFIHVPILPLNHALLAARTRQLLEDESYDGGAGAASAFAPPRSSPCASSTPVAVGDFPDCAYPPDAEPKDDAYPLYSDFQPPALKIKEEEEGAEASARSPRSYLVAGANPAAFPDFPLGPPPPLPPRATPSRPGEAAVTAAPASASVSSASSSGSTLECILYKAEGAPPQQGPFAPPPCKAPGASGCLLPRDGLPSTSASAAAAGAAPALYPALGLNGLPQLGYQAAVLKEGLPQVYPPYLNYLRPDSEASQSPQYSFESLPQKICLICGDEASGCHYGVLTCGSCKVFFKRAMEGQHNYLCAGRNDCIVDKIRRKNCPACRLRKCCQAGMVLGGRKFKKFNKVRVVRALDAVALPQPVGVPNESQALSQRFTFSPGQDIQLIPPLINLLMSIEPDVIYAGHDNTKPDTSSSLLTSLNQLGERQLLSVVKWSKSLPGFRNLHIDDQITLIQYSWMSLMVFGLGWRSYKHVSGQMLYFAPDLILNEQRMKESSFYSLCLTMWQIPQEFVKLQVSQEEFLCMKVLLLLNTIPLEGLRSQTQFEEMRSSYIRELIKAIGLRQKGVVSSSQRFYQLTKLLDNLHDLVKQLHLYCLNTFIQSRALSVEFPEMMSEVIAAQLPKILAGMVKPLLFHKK

SMILES | IC50 [1] [nM] | IC50 (Estrogen receptor) [nM] | Ki (Androgen receptor) [nM] | EC50 (Progesterone receptor) [nM]
CC1=CC(C)(C)Nc2ccc3c(c21)/C(=C/c1cc(F)ccc1F)Oc1ccccc1-3 | > 10000 | > 10000 | 887 | 14.7
CC1=CC(C)(C)Nc2ccc3c(c21)/C(=C/c1ccccc1C)Oc1ccccc1-3 | > 10000 | < 20 | 844 | 5.7
CC1=CC(C)(C)Nc2ccc3c(c21)/C(=C/c1ccc(F)c(F)c1)Oc1ccccc1-3 | > 10000 | > 10000 | > 1000 | 14.7

— ChEMBL document CHEMBL1131161 (J Med Chem, 1998)
